ChEMBL document CHEMBL1629477, “Efficient synthesis of 6-(hetero)arylthieno[3,2-b]pyridines by Suzuki-Miyaura coupling. Evaluation of growth inhibition on human tumor cell lines, SARs and effects on the cell cycle” (2010)

How the values were obtained:
Type in all cases: functional
A-375 = experiment: Growth inhibition of human A375 cells after 48 hrs by sulforhodamine B assay; details: A-375, 48 h
Outline: (§1)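 Cells kept adherent in RPMI-1640 with 5% heat-inactivated FBS, 2 mM glutamine and penicillin/streptomycin at 37 °C, 5% CO₂. Seeded at 1.5 × 10⁵ cells/mL (MCF-7) or 0.75 × 10⁵ cells/mL (A375-C5, NCI-H460), then grown 24 h. Exposed 48 h to five serial dilutions from up to 150 µM, DMSO ≤0.25%. SRB stain, absorbance 492 nm. GI₅₀ is 50% net growth inhibition; three experiments in duplicate; doxorubicin positive control.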

MCF7 = experiment: Growth inhibition of human MCF7 cells after 48 hrs by sulforhodamine B assay; details: MCF7, 48 h; outline: as §1
NCI-H460 [1] = experiment: Growth inhibition of human NCI-H460 cells after 48 hrs by sulforhodamine B assay; details: NCI-H460, 48 h; outline: as §1
NCI-H460 [2] = experiment: Cell cycle arrest in human NCI-H460 cells assessed as accumulation at G2/M phase after 48 hrs by flow cytometry
Outline: (§2)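 NCI-H460 cells plated at 0.75 × 10⁵ cells/mL, then exposed 48 h to GI₅₀ or 2 × GI₅₀ concentrations (from the SRB assay). Controls were medium only (blank) and DMSO solvent. Cells were harvested, fixed in 70% ethanol and resuspended in PBS. G1/G0, S and G2/M fractions were read by flow cytometry. Three independent experiments in duplicate, mean ± SD.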

NCI-H460 [3] = experiment: Cell cycle arrest in human NCI-H460 cells assessed as accumulation at G1 phase after 48 hrs by flow cytometry; outline: as §2

| Structure (SMILES) | GI50 (A-375) [µM] | GI50 (MCF7) [µM] | GI50 (NCI-H460 [1]) [µM] | Activity (NCI-H460 [2]) [%] | Activity (NCI-H460 [3]) [%] |
| --- | --- | --- | --- | --- | --- |
| COC(=O)c1sc2cc(-c3cnc4ccccc4c3)cnc2c1N | 9.1 | 9.8 | 9.5 |  |  |
| COC(=O)c1sc2cc(-c3ccc4ncccc4c3)cnc2c1N | > 150 | > 150 | > 150 |  |  |
| COC(=O)c1sc2cc(-c3cc(OC)cc(OC)c3)cnc2c1N | 82 | 56.6 | 31.8 |  |  |
| COC(=O)c1sc2cc(-c3cccc(N)c3)cnc2c1N | > 150 | > 150 | > 150 |  |  |
| COC(=O)c1sc2cc(-c3ccccc3N)cnc2c1N | 2.5 | 4.2 | 3.8 | 12 |  |
| COC(=O)c1sc2cc(-c3ccc4ccccc4c3)cnc2c1N | 95.6 | 50.9 | 43.5 |  |  |
| COC(=O)c1sc2cc(-c3ccoc3)cnc2c1N | > 120 | > 120 | > 120 |  |  |
| COC(=O)c1sc2cc(-c3ccc(C(F)(F)F)cc3)cnc2c1N | > 150 | > 150 | > 150 |  |  |
| COC(=O)c1sc2cc(-c3cncc4ccccc34)cnc2c1N | 10.1 | 10.7 | 7.7 |  |  |
| COC(=O)c1sc2cc(-c3cccnc3)cnc2c1N | > 112 | > 112 | > 112 |  |  |
| COC(=O)c1sc2cc(-c3ccc(-c4cccs4)s3)cnc2c1N | > 75 | 1 | 0.7 |  | 15 |
| COC(=O)c1sc2cc(-c3cnc(OC)nc3OC)cnc2c1N | > 75 | > 75 | > 75 |  |  |
| COC(=O)c1sc2cc(-c3ccsc3)cnc2c1N | 12.1 | 12.7 | 12.4 |  |  |
| COC(=O)c1sc2cc(-c3ccc4c(ccn4C)c3)cnc2c1N | 21.2 | 23 | 20.3 |  |  |
| COC(=O)c1sc2cc(-c3ccc(OC)nc3)cnc2c1N | > 37.5 | > 37.5 | > 37.5 |  |  |
| COC(=O)c1sc2cc(-c3ccc(C(C)=O)cc3)cnc2c1N | > 150 | > 150 | > 150 |  |  |
| COC(=O)c1sc2cc(-c3cccs3)cnc2c1N | > 150 | 26.9 | 18 |  |  |
| COC(=O)c1sc2cc(-c3cnn(C)c3)cnc2c1N | > 150 | > 150 | > 150 |  |  |
| COC(=O)c1sc2cc(-c3ccc(C#N)cc3)cnc2c1N | > 75 | > 75 | > 75 |  |  |
| COC(=O)c1sc2cc(-c3ccc(OC)cc3)cnc2c1N | > 150 | > 150 | > 150 |  |  |
| COC(=O)c1sc2cc(-c3ccc(N)cc3)cnc2c1N | 80.8 | 108 | 37.1 |  |  |
